Most compounds without a hit are left out; they make up all but 3.5% or so of the library.
RAM network inh = yeast RAM network inhibition | S. cerevisiae dse1pr::URA3 reporter, 5-FOA growth OD615, 2 d; analog-sensitive cbk1-as2 kinase mutant strain | inhibition, % at 50 µM | 190,000 tested, 1.8% active;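 active = inhibition above a set limit, 3 SD over mean compound inhibition, cut at about 8.4% in these data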;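 note: 0% = DMSO-only wells with no growth and 100% = 10 µM 1-NA-PP1 full growth; inhibition rescues growth on 5-FOA so higher OD means more RAM inhibition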
BB579 growth dn = yeast BB579 growth reduction in restrictive medium; inhibition, % at 10 µM; AID 804; 140,000 tested, 0.51% active; S. cerevisiae BB579 growth, OD615, 48 h;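 active = inhibition above a set limit, 3 SD over the mean compound inhibition, cut at about 44% in these data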
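Material: Saccharomyces cerevisiae DeaD strain BB579, replicative lifespan model yeast; buffer or medium: CSMM-D restrictive synthetic medium containing dextrose (glucose); compound: 10 µM single dose, DMSO 0.25%; timing: 48 h compound exposure at 30 °C after 4 h preincubation; signal: turbidity as optical density at 615 nm; benchmarks: positive control amphotericin B 10 µg/mL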
MT stabilize HCS = microtubule stabilization, imaging screen. % tubulin-high responders, % at 10 µM. HeLa tubulin immunostaining HCS, 24 h; share of cells brighter than vehicle mean+2SD. 200,000 tested, 0.83% active;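 active = plate Z-score above 3 for both tubulin-high and condensed-nucleus cell shares, with cell loss under 80%, at 10 µM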;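 note: anti alpha tubulin signal scored within the nucleus-defined area of each cell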
Yeast life ext = extends the lifespan of yeast; S. cerevisiae growth with nicotinamide, OD615; deaD strain in restrictive glucose medium; inhibition of the nicotinamide effect, % at 10 µM; 130,000 tested, 0.68% active; AID 775;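 active = inhibition above a set limit, placed 3 SD over the median of all compounds, cut at about 26% in these data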;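 note: 0% = nicotinamide-treated wells and 100% = cells grown without nicotinamide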
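Assay system: engineered S. cerevisiae DeaD replicative-lifespan strain, galactose-grown log-phase cells; Buffer or medium: CSMM-D glucose medium, restrictive; Probe or stimulus: nicotinamide 1.5 mM; Compound: single dose 10 µM compound, 0.25% DMSO; Schedule: 4 h preincubation then 48 h treatment at 30 °C; Technique: OD615 measurement.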
Efa HMGR inh = E. faecalis class II HMG-CoA reductase inhibition. purified E. faecalis HMGR, NADPH absorbance 340 nm kinetic. inhibition, % at 10 µM. 190,000 tested, 0.41% active. AID 1066;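 active = inhibition above a set limit, the median over all tested compounds plus 3 SD, cut at about 9.5% in these data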;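 note: enzyme runs in reverse so mevalonate oxidation gives rising NADPH absorbance; 0% = complete reaction with DMSO and 100% = background rate lacking mevalonate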
b-catenin transl = modulators of beta-catenin nuclear translocation. nuclear translocation activity, % at 5 µM. 190,000 tested, 0.3% active. HeLa beta-catenin nuclear translocation, immunofluorescence imaging. AID 1665;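 active = nuclear translocation activity above 50% at 5 µM, with a well cell count of 50 or more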;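 note: per-cell ratio of nuclear to cytoplasmic median beta-catenin stain intensity; plate controls were DMSO negative control for no effect and GSK-3 inhibitor IX positive control for full effect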
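Signal – beta-catenin immunofluorescence imaging with DAPI · Test system – human HeLa cell line · Dosing – 5 µM primary single dose, 0.1% DMSO, 0.02–20 µM confirmation series · Measure – % activation, nuclear-to-cytoplasmic median beta-catenin signal ratio per cell · Incubation – 24 h compound exposure at 37°C, 5% CO2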
The depositor's hits bear a star; x = not tested or not shown.

SMILES	RAM network inh	BB579 growth dn	MT stabilize HCS	Yeast life ext	Efa HMGR inh	b-catenin transl
N#C/C(=C\c1cccn1-c1ccccc1)C(=O)NC1CCCCC1	5.5	-21.7	30.4*	-2.7	-1.6	2.6
COc1ccc(/C=N/NC(=O)COc2ccccc2-c2ccccc2)cc1	0.0	-60.0	13.1	-17.0	0.1	142.4*
COc1ccc(S(=O)(=O)N[C@@H](C)C(=O)OCC(=O)Nc2cc3oc4ccccc4c3cc2OC)cc1	9.6*	-39.5	2.1	-3.4	2.1	-0.1
CC(OC(=O)Cc1coc2ccc3ccccc3c12)C(=O)NC(N)=O (stereo not drawn)	x	x	x	x	x	0.6
CN(c1cccc(NC(=O)CN(c2ccc(Cl)c(Cl)c2)S(=O)(=O)c2ccccc2)c1)S(C)(=O)=O	9.7*	-60.1	4.1	28.6*	0.4	0.9
O=c1c2ccccc2nc(SCc2ccccc2)n1Cc1ccco1	6.6	-65.3	5.4	0.1	1.9	-1.2
Cc1ccc(NC(=O)CSc2nn(-c3ccc(Cl)cc3)c(=S)s2)cc1S(=O)(=O)N(C)C	11.2*	-0.2	2.7	1.3	-0.2	-1.4
C=CCN(C(=O)c1ccccn1)C(C(=O)NCc1ccccc1)c1ccccc1F (stereo not drawn)	0.8	x	2.6	x	-5.2	-0.6
O=C(Nc1ccccc1Br)C1CC(=O)N(c2ccc3c4c(cccc24)CC3)C1 (stereo not drawn)	1.9	-49.0	37.7*	-1.3	-3.0	4.4
Nc1nsc2ccccc12	0.1	46.0*	6.4	-7.7	-0.5	1.6
Cn1ccc(C(=O)Oc2ccc(C(=O)Nc3ccc(F)cc3F)cc2)n1	3.4	x	3.7	x	4.5	-2.9
Cc1cc(NC(=O)CCC(=O)N(CC(=O)NC2CCCC2)c2ccccc2)no1	-0.7	-39.6	3.5	x	10.2*	-3.9
O=C(/C=C/c1ccco1)Nc1ccc(-c2nc3ccccc3[nH]2)cc1	2.2	-7.7	1.4	-3.9	-10.5	0.1
COCCn1c(C)cc(C(=O)CSc2cc(C)c3ccc(OC)cc3n2)c1C	4.6	-44.5	2.5	6.4	-4.5	-1.2
CS(=O)(=O)c1nc(-c2ccco2)cc(C(F)(F)F)n1	1.0	-48.9	7.8	89.2*	-2.6	-2.8
CCOC(=O)c1cnc(SC)nc1Oc1cccc(NC(=O)c2cccc(Cl)c2Cl)c1	9.4*	-75.3	3.7	0.1	0.2	-5.4
CCN(C(=O)COC(=O)CNC(=O)c1ccc(C)s1)c1ccccc1	0.8	x	3.6	x	-3.7	-0.3
COc1ccc(NC(=O)Cn2nnc(-c3ccccc3NC(=O)c3cccs3)n2)cc1	4.8	-34.8	19.2*	-0.7	0.3	-0.7
Cc1cccc(N2CCN(C(=O)c3ccc4ncsc4c3)CC2)c1C	0.0	18.4	43.4*	-11.1	-0.8	150.1*
CCOc1cc(C(=O)Nc2ccc3c4c(cccc24)C(=O)N3CC)cc(OCC)c1OCC	4.3	-32.8	2.1	-7.6	-4.2	-5.6
CCOC(=O)N1CCN(C(=O)c2ccc(SC)cc2OC)CC1	-0.5	x	1.6	x	-2.7	-2.1
Cc1ccc(C)c(NC(=O)Cn2cnc3c(oc4ccccc43)c2=O)c1	5.2	x	3.2	x	1.7	1.9
COc1ccccc1-c1nn2c(C(F)(F)F)nnc2s1	0.9	-47.3	14.0*	-27.5	-2.5	-2.9
O=C(Nc1cccc(O)c1)c1cc2nc(-c3ccccc3)cc(-c3ccccc3)n2n1	9.7*	-25.4	4.0	3.7	2.2	-1.2
NC(=O)c1cc2c3ccccc3ccn2c1-c1ccccc1	x	x	x	x	x	101.5*
SMILES	RAM network inh	BB579 growth dn	MT stabilize HCS	Yeast life ext	Efa HMGR inh	b-catenin transl
CCCC(NCC(O)COc1ccc(-c2ccccc2)cc1)c1ccccc1 (stereo not drawn)	-0.1	x	22.4*	x	-0.6	-1.0
COCCn1c(SCC(=O)Nc2ccc(C)cc2)nc2c(oc3ccccc32)c1=O	2.3	-36.1	5.1	85.4*	-5.5	1.9
C=CCn1c(=O)c2c3c(sc2n2c(Nc4ccc(OC)cc4)nnc12)CCCC3	4.5	-46.3	2.2	-2.8	2.9	x
CN(C)c1ccc(/C=N/NC(=O)COc2ccccc2)cc1	2.4	x	9.5	x	-3.4	-0.6
Nc1sc(-c2ccccc2)cc1C(=O)N/N=C/c1ccc(Cl)cc1	x	x	x	x	x	0.7
Cc1cc2c(cc(C(=O)OCC(=O)NCc3cccs3)n2C(C)C)o1	4.2	-26.2	30.0*	-5.2	-6.9	65.1*
CN(C(=O)COC(=O)c1ccc(-c2ccc(O)cc2)cc1)C1CCS(=O)(=O)C1 (stereo not drawn)	x	x	x	x	x	-1.7
C=CCn1c(SCC(=O)c2ccc(OC)cc2)nnc1-c1cc2cccc(OC)c2o1	10.6*	-35.4	3.3	-8.5	-1.4	-1.1
